Measured values from ChEMBL document CHEMBL3085754, “Clicking 3'-azidothymidine into novel potent inhibitors of human immunodeficiency virus” (J Med Chem, 2013).
Calls of active or inactive are those of the source. No cut-off for these calls is given here.

Assays:
[1] = test system: Human immunodeficiency virus 1; test: Antiviral activity against wild type Human immunodeficiency virus 1 expressing p24 infected in human HeLa P4/R5 cells up to 10 uM preincubated for 16 hrs prior to virus infection measured after 48 hrs by beta-galactosidase-based single replication cycle assay; type: functional, organism-based
Procedure, shortened: (§1)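 P4R5 indicator cells express CD4, CXCR4, CCR5 and an HIV LTR-driven β-galactosidase reporter, and were kept in DMEM/10% FBS with puromycin. Cells were seeded at 5×10^3 per well and exposed to varying drug concentrations for 16 h. They were then inoculated with 25 ng HIV-1 p24 per well. Infection was quantified 48 h post-infection by fluorescence-based β-galactosidase detection.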

CEM-SS [2] = test: Cytotoxicity against human CEM-SS cells assessed as cell viability at 10 uM after 6 days by MTS assay relative to control; type: cell-based; conditions: 144 h
[3] = test system: Human immunodeficiency virus 1; test: Antiviral activity against Human immunodeficiency virus 1 3B infected in human CEM-SS cells assessed as inhibition of virus-induced cytopathic effect at 10 uM after 6 days by MTS assay relative to control; type: functional; conditions: 144 h
[4] = test system: Human immunodeficiency virus 1; test: Ratio of EC50 for NNRTI-resistant Human immunodeficiency virus 1 to EC50 for wild type Human immunodeficiency virus 1 expressing p24; type: functional
[5] = test system: Human immunodeficiency virus 1; test: Antiviral activity against NNRTI-resistant Human immunodeficiency virus 1; type: functional, organism-based
[6] = test system: Human immunodeficiency virus 1; test: Antiviral activity against wild type Human immunodeficiency virus 1 expressing p24 infected in human HeLa P4/R5 cells preincubated for 16 hrs prior to virus infection measured after 48 hrs by beta-galactosidase-based single replication cycle assay; type: functional, organism-based; conditions: Human immunodeficiency virus 1, P4/R5; procedure, shortened: as §1
[7] = Therapeutic index, ratio of CC50 for human CEM-SS cells to EC50 for Human immunodeficiency virus 1 3B; type: cell-based; conditions: read-out: Ratio CC50/EC50
CEM-SS [8] = test: Cytotoxicity against human CEM-SS cells assessed as cell viability after 6 days by MTS assay; type: cell-based; conditions: cem-ss, 144 h
[9] = test system: Human immunodeficiency virus 1; test: Antiviral activity against Human immunodeficiency virus 1 3B infected in human CEM-SS cells assessed as inhibition of virus-induced cytopathic effect after 6 days by MTS assay; type: functional, organism-based; conditions: 144 h

With Cc1cn([C@H]2C[C@H](n3nncc3C3CCCCC3)[C@@H](CO)O2)c(=O)[nH]c1=O the Activity [1] was “inactive”, the Activity (CEM-SS [2]) was 88% and the inhibition at 10 µM [3] was 43%.
In the case of Cc1cn([C@H]2C[C@H](n3nncc3COc3cccc4ccccc34)[C@@H](CO)O2)c(=O)[nH]c1=O, the Activity [1] is reported as “inactive”, the Activity (CEM-SS [2]) is reported as 93% and the inhibition at 10 µM [3] is reported as 42%.
With Cc1cn([C@H]2C[C@H](n3cc(CO)nn3)[C@@H](CO)O2)c(=O)[nH]c1=O the Activity (CEM-SS [2]) was 100% and the inhibition at 10 µM [3] was 5%.
Work on Cc1cn([C@H]2C[C@H](n3cc(-c4ccc(Oc5ccccc5)cc4)nn3)[C@@H](CO)O2)c(=O)[nH]c1=O yielded an Activity (CEM-SS [2]) of 100% and an inhibition at 10 µM [3] of 0%.
Cc1cn([C@H]2C[C@H](n3nncc3C3(O)c4ccccc4-c4ccccc43)[C@@H](CO)O2)c(=O)[nH]c1=O gave an Activity (CEM-SS [2]) of 97% and an inhibition at 10 µM [3] of 0%.
In the case of Cc1cn([C@H]2C[C@H](n3cc(-c4ccc(-c5ccccc5)cc4)nn3)[C@@H](CO)O2)c(=O)[nH]c1=O, the Activity (CEM-SS [2]) is reported as 88% and the inhibition at 10 µM [3] is reported as 91%.
With Cc1cn([C@H]2C[C@H](n3nncc3-c3ccc(-c4ccccc4)cc3)[C@@H](CO)O2)c(=O)[nH]c1=O the Activity [1] was “inactive”, the Activity (CEM-SS [2]) was 80% and the inhibition at 10 µM [3] was 63%.
Cc1cn([C@H]2C[C@H](n3cc(C4CC4)nn3)[C@@H](CO)O2)c(=O)[nH]c1=O showed an Activity (CEM-SS [2]) of 100% and an inhibition at 10 µM [3] of 1%.
For Cc1cn([C@H]2C[C@H](n3cc(C4CCCCC4)nn3)[C@@H](CO)O2)c(=O)[nH]c1=O, the Activity (CEM-SS [2]) was 100% and the inhibition at 10 µM [3] was 0%.
For COc1ccc2cc(OCc3cnnn3[C@H]3C[C@H](n4cc(C)c(=O)[nH]c4=O)O[C@@H]3CO)ccc2c1, the Activity [1] was “inactive”, the Activity (CEM-SS [2]) was 100% and the inhibition at 10 µM [3] was 57%.
With Cc1cn([C@H]2C[C@H](n3nncc3-c3ccc(Cl)cc3)[C@@H](CO)O2)c(=O)[nH]c1=O the Activity (CEM-SS [2]) was 100% and the inhibition at 10 µM [3] was 23%.
Cc1cn([C@H]2C[C@H](n3cc(COc4cccc5ccccc45)nn3)[C@@H](CO)O2)c(=O)[nH]c1=O gave an Activity (CEM-SS [2]) of 100% and an inhibition at 10 µM [3] of 5%.
With COc1ccc2cc(-c3cn([C@H]4C[C@H](n5cc(C)c(=O)[nH]c5=O)O[C@@H]4CO)nn3)ccc2c1 the Activity (CEM-SS [2]) was 95% and the inhibition at 10 µM [3] was 35%.
In the case of Cc1cn([C@H]2C[C@H](n3cc(-c4ccc(Cl)cc4)nn3)[C@@H](CO)O2)c(=O)[nH]c1=O, the Activity (CEM-SS [2]) is reported as 100% and the inhibition at 10 µM [3] is reported as 0%.
For Cc1cn([C@H]2C[C@H](n3nncc3-c3ccc(Cl)c(Cl)c3)[C@@H](CO)O2)c(=O)[nH]c1=O, the Activity [1] was “inactive”, the Activity (CEM-SS [2]) was 100% and the inhibition at 10 µM [3] was 31%.
Work on COC(=O)C(Cc1ccc(OCc2cn([C@H]3C[C@H](n4cc(C)c(=O)[nH]c4=O)O[C@@H]3CO)nn2)cc1)NC(=O)OC(C)(C)C (some centres undefined) yielded an Activity (CEM-SS [2]) of 99% and an inhibition at 10 µM [3] of 0%.
In the case of Cc1cn([C@H]2C[C@H](n3nncc3-c3ccccc3)[C@@H](CO)O2)c(=O)[nH]c1=O, the Activity (CEM-SS [2]) is reported as 100% and the inhibition at 10 µM [3] is reported as 44%.
In the case of COc1ccc2cc(-c3cnnn3[C@H]3C[C@H](n4cc(C)c(=O)[nH]c4=O)O[C@@H]3CO)ccc2c1, the “Ratio EC50” value [4] is reported as 0.4, the EC50 [5] is reported as 1.8 µM and the EC50 [6] is reported as 4.1 µM. The Activity (CEM-SS [2]) was 100% and the inhibition at 10 µM [3] was 43%.
Cc1cn([C@H]2C[C@H](n3nncc3-c3ccc4[nH]ccc4c3)[C@@H](CO)O2)c(=O)[nH]c1=O showed an Activity (CEM-SS [2]) of 82% and an inhibition at 10 µM [3] of 12%.
Work on Cc1cn([C@H]2C[C@H](n3cc(COc4ccccc4)nn3)[C@@H](CO)O2)c(=O)[nH]c1=O yielded an Activity (CEM-SS [2]) of 85% and an inhibition at 10 µM [3] of 7%.
With Cc1cn([C@H]2C[C@H](n3cc(-c4ccc5ccccc5c4)nn3)[C@@H](CO)O2)c(=O)[nH]c1=O the “Ratio EC50” value [4] was 0.3, the EC50 [5] was 2.1 µM and the EC50 [6] was 7.2 µM. It also gave an Activity (CEM-SS [2]) of 98% and an inhibition at 10 µM [3] of 33%.
For Cc1cn([C@H]2C[C@H](n3cc(-c4cc5ccccc5c5ccccc45)nn3)[C@@H](CO)O2)c(=O)[nH]c1=O, the “Ratio EC50” value [4] was 0.2, the EC50 [5] was 1 µM and the EC50 [6] was 4.7 µM. It also gave an Activity (CEM-SS [2]) of 100% and an inhibition at 10 µM [3] of 42%.
For Cc1cn([C@H]2C[C@H](n3nncc3-c3cc4ccccc4c4ccccc34)[C@@H](CO)O2)c(=O)[nH]c1=O, the EC50 [6] was over 5 µM, the selectivity ratio [7] was 210 and the CC50 (CEM-SS [8]) was 21 µM. The EC50 [9] was 0.1 µM, the Activity (CEM-SS [2]) was 100% and the inhibition at 10 µM [3] was 100%.
Compound Cc1cn([C@H]2C[C@H](n3cc(C4(O)c5ccccc5-c5ccccc54)nn3)[C@@H](CO)O2)c(=O)[nH]c1=O has an Activity (CEM-SS [2]) of 100% and an inhibition at 10 µM [3] of 11%.
Cc1cn([C@H]2C[C@H](n3nncc3C3CC3)[C@@H](CO)O2)c(=O)[nH]c1=O gave an Activity (CEM-SS [2]) of 100% and an inhibition at 10 µM [3] of 17%.
Cc1cn([C@H]2C[C@H](n3cc(-c4ccnc5ccccc45)nn3)[C@@H](CO)O2)c(=O)[nH]c1=O gave an Activity (CEM-SS [2]) of 100% and an inhibition at 10 µM [3] of 44%.
For Cc1cn([C@H]2C[C@H](n3nncc3-c3ccnc4ccccc34)[C@@H](CO)O2)c(=O)[nH]c1=O, the Activity (CEM-SS [2]) was 94% and the inhibition at 10 µM [3] was 74%.
With COc1ccc2ccc(OCc3cn([C@H]4C[C@H](n5cc(C)c(=O)[nH]c5=O)O[C@@H]4CO)nn3)cc2c1 the Activity (CEM-SS [2]) was 100% and the inhibition at 10 µM [3] was 0%.
In the case of Cc1cn([C@H]2C[C@H](n3cc(COc4ccc5ccccc5c4)nn3)[C@@H](CO)O2)c(=O)[nH]c1=O, the Activity (CEM-SS [2]) is reported as 100% and the inhibition at 10 µM [3] is reported as 0%.
In the case of Cc1cn([C@H]2C[C@H](n3cc(-c4ccccc4)nn3)[C@@H](CO)O2)c(=O)[nH]c1=O, the Activity (CEM-SS [2]) is reported as 100% and the inhibition at 10 µM [3] is reported as 24%.
In the case of Cc1cn([C@H]2C[C@H](n3cc(-c4ccc5[nH]ccc5c4)nn3)[C@@H](CO)O2)c(=O)[nH]c1=O, the Activity (CEM-SS [2]) is reported as 100% and the inhibition at 10 µM [3] is reported as 35%.
Cc1cn([C@H]2C[C@H](n3nncc3-c3ccc4ccccc4c3)[C@@H](CO)O2)c(=O)[nH]c1=O showed an Activity (CEM-SS [2]) of 100% and an inhibition at 10 µM [3] of 37%.
Cc1cn([C@H]2C[C@H](n3cc(-c4cccc5ccccc45)nn3)[C@@H](CO)O2)c(=O)[nH]c1=O showed an Activity (CEM-SS [2]) of 100% and an inhibition at 10 µM [3] of 1%.
COc1ccc2cc(OCc3cn([C@H]4C[C@H](n5cc(C)c(=O)[nH]c5=O)O[C@@H]4CO)nn3)ccc2c1 gave an Activity (CEM-SS [2]) of 100% and an inhibition at 10 µM [3] of 0%.
Work on COC(=O)C(Cc1ccc(OCc2cnnn2[C@H]2C[C@H](n3cc(C)c(=O)[nH]c3=O)O[C@@H]2CO)cc1)NC(=O)OC(C)(C)C (some centres undefined) yielded an Activity (CEM-SS [2]) of 90% and an inhibition at 10 µM [3] of 17%.
Compound Cc1cn([C@H]2C[C@H](n3cc(-c4ccc(Cl)c(Cl)c4)nn3)[C@@H](CO)O2)c(=O)[nH]c1=O has an Activity (CEM-SS [2]) of 100% and an inhibition at 10 µM [3] of 6%.
Work on Cc1cn([C@H]2C[C@H](n3nncc3CO)[C@@H](CO)O2)c(=O)[nH]c1=O yielded an Activity (CEM-SS [2]) of 100% and an inhibition at 10 µM [3] of 0%.
In the case of Cc1cn([C@H]2C[C@H](n3nncc3-c3ccc(Oc4ccccc4)cc3)[C@@H](CO)O2)c(=O)[nH]c1=O, the Activity [1] is reported as “inactive”, the Activity (CEM-SS [2]) is reported as 97% and the inhibition at 10 µM [3] is reported as 67%.
COc1ccc2ccc(OCc3cnnn3[C@H]3C[C@H](n4cc(C)c(=O)[nH]c4=O)O[C@@H]3CO)cc2c1 showed an Activity (CEM-SS [2]) of 99% and an inhibition at 10 µM [3] of 10%.
Cc1cn([C@H]2C[C@H](n3nncc3COc3ccccc3)[C@@H](CO)O2)c(=O)[nH]c1=O gave an Activity (CEM-SS [2]) of 100% and an inhibition at 10 µM [3] of 51%.
